Compound activity deposited in PubChem BioAssay by several laboratories.
CHOP inh: inhibitors of CHOP induction in ER stress response; CHO-K1 CHOP-promoter luciferase, tunicamycin-induced, 15-18 h; inhibition, % at 10 µM; actives 3.8% (n = 220,000);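 active = compounds that reduced the stress-induced luciferase reporter signal by more than about 70% of percent inhibition, limit read from the data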;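 also: 0% = tunicamycin plus vehicle and 100% = wells without tunicamycin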
UPR CHOP act: activators of apoptotic arm of unfolded protein response (CHOP); CHO-CHOP luciferase reporter, UPR activation, luminescence; percent of tunicamycin response over DMSO baseline; actives 0.34% (n = 330,000); AID 449763; activation, % at 10 µM;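 active = at 10 µM dose, activation of 40% or more, normalized to positive control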;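 also: 100% = tunicamycin at 10 µg/mL and 0% = DMSO alone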
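Material: CHO-CHOP cells, stable luciferase reporter of PERK-eIF2a-CHOP signalling; quantity: 500 reporter cells seeded per well; buffer or medium: F12 medium containing 10% fetal bovine serum; compound: one dose, 10 µM in 0.5% DMSO; incubation: 6 h compound treatment, 37 °C; measured by: Steady-Glo luciferase luminescence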
UPR XBP1 act: adaptive UPR (XBP1) activation; CHO-XBP1 luciferase reporter, IRE1-XBP1 UPR activation, luminescence; percent of tunicamycin response, DMSO as zero; activation, % at 20 µM; actives 0.33% (n = 330,000); AID 463104;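 active = versus positive control, 20 µM dose yields 30% or more activation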;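 also: 100% = tunicamycin at 10 µg/mL and 0% = DMSO only wells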
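Assay system: CHO-XBP1 luciferase reporter cells; Schedule: 6 h treatment, 37 °C; Detection: glow luminescence from Steady-Glo reagent; Benchmarks: high control tunicamycin 10 µg/mL final, low control DMSO vehicle only.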
Cardio protect: modulators protecting cardiomyocytes from myocardial damage | H9c2 cardiomyocytes, H2O2 injury protection, ATPLite, 2 h | protection from H2O2 cell death, % at 20 µM | actives 0.63% (n = 360,000);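 active = compounds giving at least 50% protection of heart cells from peroxide-induced death in the single-dose screen, raw or plate-pattern-corrected value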;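 also: 0% = DMSO wells with peroxide and 100% = DMSO wells without peroxide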
iPSC survival up: enhancers of human iPSC single-cell survival; hiPSC single-cell survival, ATPlite luminescence; 100% = ROCK inhibitor wells, 0% = DMSO; actives 0.044% (n = 360,000); survival enhancement, % at 20 µM; in the data active = survival enhancement above about 18%;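 also: cells exposed to compounds for 16 hours before the ATP read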
Active calls of the source: *; · = no result given. The full list was thinned out, with hits kept by preference.

SMILES	CHOP inh	UPR CHOP act	UPR XBP1 act	Cardio protect	iPSC survival up
Cc1ccc(S(=O)(=O)N2CCCCC2)cc1NC(=O)COC(=O)c1ccc(=O)[nH]c1	·	-0.2	0.9	4.3	-0.1
Cc1ccc(C(O)c2ncc(-c3ccccc3)[nH]2)c(C)c1 (stereo not given)	·	·	·	-7.8	0.6
COc1cccc(Cn2c(Oc3cccc(C)c3)nc3c2c(=O)n(C)c(=O)n3C)c1	78.7*	1.9	2.6	17.0	3.0
Cc1cc(C(=O)Nc2ccc3c(c2)OCO3)cs1	-60.6	2.6	-2.1	-10.0	-2.3
O=Cc1ccc2ccc3cccnc3c2n1	·	2.6	5.3	44.4	-0.7
O=C(NNC(=O)c1cccc(S(=O)(=O)N2CCN(c3ccccc3)CC2)c1)c1ccc(Cl)cc1	83.0*	4.0	0.4	-12.6	-1.6
CCC1CN(S(=O)(=O)c2ccc3c(c2)NC(=O)CC(=O)N3)c2cc(Cl)ccc2O1 (stereo not given)	·	-1.2	1.1	65.5*	2.7
CC/C(=N/NC(=O)CNc1ccc(Cl)cc1C)c1ccccc1	70.3*	-0.7	-1.3	-4.2	-1.0
CC(=O)Nc1cccc(C(=O)/C=C/c2ccc(/C=C/C(=O)c3cccc(NC(C)=O)c3)cc2)c1	35.3	83.0*	14.8	·	·
CC(C)Cn1c(=O)c(C(=O)NCc2ccccn2)c(O)c2ccccc21	43.5	-0.4	2.1	56.2*	5.7
O=C1C(=O)N(c2ccccc2)C(c2ccccc2[N+](=O)[O-])/C1=C(\O)c1ccccc1 (stereo not given)	7.5	2.0	4.0	-3.3	1.0
CCN(CCNC(=O)C1CCN(Cc2nc(-c3cccc(Cl)c3)oc2C)CC1)c1ccccc1	94.6*	0.3	6.4	-4.9	-0.3
COc1cccc(Nc2nc(-c3sc(NC(=O)c4ccco4)nc3C)cs2)c1	44.0	6.0	-2.4	50.0*	1.0
COc1ccc(C(C)=O)cc1Cn1c(C)c(C(=O)NC2CC2)sc1=O	·	·	·	1.2	5.4
Nc1nc(Nc2ccccc2)nc2ccccc12	-13.2	2.7	9.2	-10.1	11.0
CCN(CC(=O)Nc1ccccc1C(F)(F)F)C(=O)c1ccccc1Cc1ccccc1	·	2.0	-0.6	10.4	-0.5
O=C(O)c1ccc(N/N=C/c2ccc3c(c2)OCO3)cc1	93.5*	-9.2	-10.1	-6.6	0.1
CCOC(=O)C(C)N1C(=O)S/C(=C/c2ccc3c(c2)n(C)c(=O)n3C)C1=O (stereo not given)	27.8	-0.2	1.1	11.1	-1.4
Cn1c(=O)cc(OCCCC(=O)Nc2cccc(Cl)c2)c2ccccc21	·	·	·	10.1	20.8*
COc1ccc(C(C(=O)NC2CCCC2)N(C(=O)c2snc(-c3ccc(F)cc3)c2N)c2ccc(OC)cc2)cc1 (stereo not given)	17.1	1.6	0.1	-8.3	-0.5
O=C(COC(=O)Cn1[nH]c(=O)c2ccccc2c1=O)NNC(=O)c1ccc(Br)cc1	·	-1.4	-0.5	82.9*	0.5
Cc1cc(=O)oc2cc(NC(=O)COc3cccc(C(F)(F)F)c3)ccc12	·	0.3	1.6	-6.8	1.2
CCN1C(=O)/C(=C\c2cccn2-c2ccc([N+](=O)[O-])cc2)N(CC)C1=S	74.4*	-1.1	9.8	7.3	0.0
CC1(C)CC(=O)C(C=Nc2cc(C(=O)c3ccccc3)ccc2N)=C(O)C1	44.3	-0.4	3.8	16.8	-1.2
Cc1ccccc1OCC(=O)NNC(=O)CN1C(=O)c2ccccc2C1=O	-2.7	-0.5	-2.2	7.0	1.2
SMILES	CHOP inh	UPR CHOP act	UPR XBP1 act	Cardio protect	iPSC survival up
COc1cc(C(=O)Nc2ccc(NC(=O)c3cccc(Cl)c3)nc2)cc(OC)c1OC	·	2.8	7.5	68.3*	-0.2
CCn1c(CC(=O)Nc2ccc(C)c(Cl)c2)nnc1SCc1ccc(Cl)c(Cl)c1	8.6	-3.1	-4.0	-6.0	-0.7
O=C1c2cccc3c(N4CCCCC4)ccc(c23)C(=O)N1c1ccccn1	19.7	0.5	-2.6	3.3	4.8
Cc1nnc(C)n1/N=C/c1cc(Br)ccc1O	-10.0	-2.6	-1.0	65.8*	-4.2
CCOP(=O)(OCC)c1nc(/C=C/c2ccccc2)oc1NCc1ccc(OC)cc1	76.5*	-1.1	-0.8	2.2	1.0
Cc1sc2ncnc(N3CCCCC3)c2c1C	23.4	-1.2	1.2	-13.5	0.8
O=C(/C=C/c1ccco1)NC(=S)Nc1nc(-c2ccc3ccccc3c2)cs1	-48.5	0.1	12.8	-5.2	-0.6
NC(=O)c1cccc(Nc2nc(C(N)COCc3ccccc3)cs2)n1 (stereo not given)	·	·	·	88.0*	-3.8
CC(Sc1nnc(C2CC2)n1C1CC1)C(=O)N(C)C1(C#N)CCCCC1 (stereo not given)	·	-0.5	-0.5	6.5	-0.3
O=c1c2c([nH]c3ccc(Br)cc13)CCCC2	·	-0.7	5.5	-3.6	1.7
CCCCN1C(=O)C(CC(=O)NCCc2ccccn2)CC(C(=O)N2CCOCC2)=C1C (stereo not given)	·	·	·	6.7	4.2
Cc1cc(C)n(-c2cc(N3CCN(C(=O)c4ccc(C(C)(C)C)cc4)CC3)ccc2[N+](=O)[O-])n1	73.1*	2.7	0.0	-11.5	-2.4
CC(OC(=O)c1cc(-c2cccnc2)nc2ccccc12)C(=O)Nc1ccc2ccccc2c1 (stereo not given)	16.4	-0.8	-1.4	67.2*	1.8
O=C(Nc1ccccc1)Nc1ncc([N+](=O)[O-])s1	86.0*	1.2	-4.9	-17.5	-0.7
C(=NNc1nnn(Cc2ccccc2)n1)c1ccccc1	·	·	·	-6.2	-1.4
Cc1ccc(-c2csc(N3CCC[C@@H]3C(=O)NCCn3c(-c4ccncc4)nc4ccccc43)n2)cc1	·	1.6	-0.5	69.2*	-1.5
Cc1ccccc1OCc1nc2ccccc2c(=O)n1/N=C/c1cn[nH]c1-c1ccccc1	85.3*	4.2	2.8	10.9	1.8
COc1ccc(CC(=O)Nc2cccc(-c3nnc(-c4ccc(C)cc4)o3)c2)cc1OC	76.1*	-5.0	-3.1	3.7	-3.4
CC(C)c1ccc(NC(=O)CN(C)C2=NS(=O)(=O)c3ccccc32)cc1	·	·	·	0.3	-0.5
COC(=O)N(C)C[C@@H]1OCc2cnnn2CCCC(=O)N([C@H](C)CO)C[C@H]1C	·	·	·	0.1	3.2
O=C(CCS(=O)(=O)c1cccc2nonc12)N1CCOCC1	41.9	2.0	-0.1	1.2	-0.3
CCn1cc(C(=O)O)c(=O)c2ccc(Cc3ccccc3)nc21	8.9	·	·	·	·
COC(=O)CNc1nc(Cl)nc(Nc2ccc(Cl)cc2)n1	74.5*	2.9	-0.5	-0.8	6.6
